Measured values taken from ChEMBL document CHEMBL5715953, “A Potent, Selective, and Cell-Active Inhibitor of Human Type I Protein Arginine Methyltransferases” (ACS Chem Biol, 2016).
Each block holds one compound with its values, some of them ahead of it. Active and inactive are the calls of the source. The calls are words filed in the database; no cut-off is given here.

Columns and labels:
[1] = biological target: T1, Protein arginine N-methyltransferase 6 (Homo sapiens, UniProt Q96LA8); experiment: Inhibition of human PRMT6 using (3H) methylated biotin labelled peptide as substrate in presence of 3H-SAM by scintillation proximity assay
[2] = biological target: T2, Protein arginine N-methyltransferase 8 (Homo sapiens, UniProt Q9NR22); experiment: Inhibition of human PRMT8 using (3H) methylated biotin labelled peptide as substrate in presence of 3H-SAM by scintillation proximity assay
Method in brief: (§1)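 Scintillation proximity assay: 3H-SAM as methyl donor, with non-tritiated SAM added when needed. The 3H-methylated biotinylated peptide is captured on streptavidin/scintillant-coated plates and read as counts per minute. IC50 comes from compound titration under balanced conditions, with substrate and cofactor at their Km values. Run in triplicate, mean ± SD. Ki is derived from IC50. A lower enzyme level (5 nM) is used for some potent compounds.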

[3] = biological target: T3, Protein arginine N-methyltransferase 9 (Homo sapiens) (UniProt Q6P2P2); experiment: Inhibition of human PRMT9 using (3H) methylated biotin labelled peptide as substrate in presence of 3H-SAM by scintillation proximity assay; method in brief: as §1
T3 sequence (whole entry): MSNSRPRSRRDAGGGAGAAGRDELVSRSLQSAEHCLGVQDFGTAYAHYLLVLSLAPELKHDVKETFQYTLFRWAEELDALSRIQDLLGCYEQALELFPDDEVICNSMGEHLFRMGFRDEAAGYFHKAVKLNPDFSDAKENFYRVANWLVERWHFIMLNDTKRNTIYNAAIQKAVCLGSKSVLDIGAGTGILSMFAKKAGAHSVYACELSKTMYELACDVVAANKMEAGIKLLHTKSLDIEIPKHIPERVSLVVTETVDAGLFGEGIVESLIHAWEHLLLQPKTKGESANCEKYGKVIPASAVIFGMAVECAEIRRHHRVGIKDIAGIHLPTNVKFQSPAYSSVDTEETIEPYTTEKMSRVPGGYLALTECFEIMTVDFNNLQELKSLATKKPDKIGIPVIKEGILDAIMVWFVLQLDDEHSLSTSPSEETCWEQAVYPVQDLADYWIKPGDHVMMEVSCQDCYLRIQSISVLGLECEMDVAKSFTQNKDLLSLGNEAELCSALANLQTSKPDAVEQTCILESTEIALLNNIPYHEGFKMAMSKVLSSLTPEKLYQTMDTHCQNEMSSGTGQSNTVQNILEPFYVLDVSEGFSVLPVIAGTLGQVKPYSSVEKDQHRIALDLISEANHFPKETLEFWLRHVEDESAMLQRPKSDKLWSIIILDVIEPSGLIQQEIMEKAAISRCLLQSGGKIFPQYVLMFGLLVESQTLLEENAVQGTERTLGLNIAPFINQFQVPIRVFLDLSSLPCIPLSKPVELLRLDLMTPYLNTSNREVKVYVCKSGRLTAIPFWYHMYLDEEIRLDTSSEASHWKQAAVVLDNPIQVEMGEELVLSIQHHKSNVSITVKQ

[4] = biological target: T4, Histone-arginine methyltransferase CARM1 (Homo sapiens) (UniProt Q86X55); experiment: (§2) Inhibition of human PRMT4 using (3H) methylated biotin labelled peptide as substrate in presence of 3H-SAM by scintillation proximity assay
T4 sequence (whole entry): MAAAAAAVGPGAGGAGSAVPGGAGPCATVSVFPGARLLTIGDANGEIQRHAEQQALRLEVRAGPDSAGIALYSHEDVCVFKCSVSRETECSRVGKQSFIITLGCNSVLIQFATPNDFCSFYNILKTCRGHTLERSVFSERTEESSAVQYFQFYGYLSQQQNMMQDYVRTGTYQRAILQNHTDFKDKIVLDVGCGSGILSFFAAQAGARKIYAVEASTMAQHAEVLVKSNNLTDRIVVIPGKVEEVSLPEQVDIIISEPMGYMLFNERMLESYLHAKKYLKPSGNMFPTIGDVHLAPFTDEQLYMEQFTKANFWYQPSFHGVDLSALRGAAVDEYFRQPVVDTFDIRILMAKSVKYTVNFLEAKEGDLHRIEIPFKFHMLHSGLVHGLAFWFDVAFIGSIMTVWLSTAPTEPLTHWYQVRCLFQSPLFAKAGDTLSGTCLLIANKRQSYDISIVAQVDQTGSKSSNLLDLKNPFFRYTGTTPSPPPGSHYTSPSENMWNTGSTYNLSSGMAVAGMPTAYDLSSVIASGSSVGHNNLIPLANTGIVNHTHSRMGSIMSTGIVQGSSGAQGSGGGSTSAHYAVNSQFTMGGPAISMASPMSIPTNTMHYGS
Method in brief: as §1, with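 “IC50.” for “IC50. A lower enzyme level (5 nM) is used for some potent compounds.”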

[5] = biological target: T5, Protein arginine N-methyltransferase 3 (Homo sapiens, UniProt O60678); experiment: Inhibition of human PRMT3 using (3H) methylated biotin labelled peptide as substrate in presence of 3H-SAM by scintillation proximity assay
[6] = biological target: Protein arginine N-methyltransferase 5 (Homo sapiens) (UniProt O14744); experiment: Inhibition of human PRMT5 using (3H) methylated biotin labelled peptide as substrate in presence of 3H-SAM by scintillation proximity assay; method in brief: as §1
Chain of Protein arginine N-methyltransferase 5 (Homo sapiens) (O14744 whole entry): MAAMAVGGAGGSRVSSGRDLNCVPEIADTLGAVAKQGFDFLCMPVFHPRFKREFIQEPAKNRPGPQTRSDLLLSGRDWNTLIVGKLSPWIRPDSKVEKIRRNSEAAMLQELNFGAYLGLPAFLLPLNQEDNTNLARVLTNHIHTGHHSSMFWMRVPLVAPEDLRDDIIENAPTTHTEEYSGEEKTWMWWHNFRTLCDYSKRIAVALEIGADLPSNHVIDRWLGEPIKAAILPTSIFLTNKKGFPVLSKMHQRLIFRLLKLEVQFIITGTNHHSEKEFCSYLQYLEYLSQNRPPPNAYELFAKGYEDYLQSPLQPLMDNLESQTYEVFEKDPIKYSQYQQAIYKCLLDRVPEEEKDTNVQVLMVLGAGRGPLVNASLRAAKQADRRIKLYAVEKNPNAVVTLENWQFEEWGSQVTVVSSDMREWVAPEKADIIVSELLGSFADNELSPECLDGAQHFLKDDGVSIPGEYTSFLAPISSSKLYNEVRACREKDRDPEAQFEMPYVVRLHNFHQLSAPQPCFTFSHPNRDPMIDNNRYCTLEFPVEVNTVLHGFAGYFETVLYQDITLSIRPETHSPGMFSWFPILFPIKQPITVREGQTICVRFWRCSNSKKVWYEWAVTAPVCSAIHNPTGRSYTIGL

[7] = biological target: T6, Protein arginine N-methyltransferase 1 (Homo sapiens, UniProt Q99873); experiment: Inhibition of human PRMT1 using (3H) methylated biotin labelled peptide as substrate in presence of 3H-SAM by scintillation proximity assay
[8] = biological target: T6, Protein arginine N-methyltransferase 1; experiment: Inhibition of PRMT1 in human MCF7 cells assessed as decrease in H4R3me2a level incubated for 48 hrs by Western blotting analysis; assay type: cell-based
Target sequence in this assay (Q99873 whole entry, looked up): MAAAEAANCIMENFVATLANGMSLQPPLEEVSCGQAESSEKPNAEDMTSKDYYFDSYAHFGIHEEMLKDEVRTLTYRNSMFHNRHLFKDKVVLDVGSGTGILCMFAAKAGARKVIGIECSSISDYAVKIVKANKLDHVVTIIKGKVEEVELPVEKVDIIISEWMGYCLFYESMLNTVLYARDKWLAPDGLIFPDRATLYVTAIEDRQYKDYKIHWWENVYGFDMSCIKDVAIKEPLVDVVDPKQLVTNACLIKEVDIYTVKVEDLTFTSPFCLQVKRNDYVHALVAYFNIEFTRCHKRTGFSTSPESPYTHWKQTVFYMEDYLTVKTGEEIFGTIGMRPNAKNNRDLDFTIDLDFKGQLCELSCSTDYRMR

[9] = biological target: T7, Protein arginine N-methyltransferase 7 (Homo sapiens) (UniProt Q9NVM4); experiment: Inhibition of human PRMT7 using (3H) methylated biotin labelled peptide as substrate in presence of 3H-SAM by scintillation proximity assay; method in brief: as §1
T7 sequence (whole entry): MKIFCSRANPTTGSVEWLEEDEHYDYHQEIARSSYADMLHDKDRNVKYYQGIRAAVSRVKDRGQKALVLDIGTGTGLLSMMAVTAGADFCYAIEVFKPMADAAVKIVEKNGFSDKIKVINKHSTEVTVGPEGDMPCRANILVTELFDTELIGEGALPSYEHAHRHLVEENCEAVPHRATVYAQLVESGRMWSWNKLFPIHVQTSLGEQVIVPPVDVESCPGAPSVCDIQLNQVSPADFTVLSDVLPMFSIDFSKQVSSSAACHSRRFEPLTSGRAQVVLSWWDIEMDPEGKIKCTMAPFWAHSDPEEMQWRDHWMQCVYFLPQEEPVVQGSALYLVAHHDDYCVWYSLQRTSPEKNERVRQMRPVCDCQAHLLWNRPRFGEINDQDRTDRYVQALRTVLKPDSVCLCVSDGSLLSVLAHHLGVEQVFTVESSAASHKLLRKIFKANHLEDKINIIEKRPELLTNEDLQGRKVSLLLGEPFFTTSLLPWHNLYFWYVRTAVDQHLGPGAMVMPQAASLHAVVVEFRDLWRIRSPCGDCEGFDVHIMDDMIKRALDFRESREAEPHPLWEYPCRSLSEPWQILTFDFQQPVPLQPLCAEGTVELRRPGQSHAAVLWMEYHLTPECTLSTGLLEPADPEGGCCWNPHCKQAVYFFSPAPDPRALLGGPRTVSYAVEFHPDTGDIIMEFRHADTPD

[10] = biological target: T2, Protein arginine N-methyltransferase 8; experiment: Binding affinity to human PRMT8 assessed as inhibition constant using (3H) methylated biotin labelled peptide as substrate in presence of 3H-SAM by scintillation proximity assay; method in brief: as §1
Target sequence in this assay (Q9NR22 whole entry): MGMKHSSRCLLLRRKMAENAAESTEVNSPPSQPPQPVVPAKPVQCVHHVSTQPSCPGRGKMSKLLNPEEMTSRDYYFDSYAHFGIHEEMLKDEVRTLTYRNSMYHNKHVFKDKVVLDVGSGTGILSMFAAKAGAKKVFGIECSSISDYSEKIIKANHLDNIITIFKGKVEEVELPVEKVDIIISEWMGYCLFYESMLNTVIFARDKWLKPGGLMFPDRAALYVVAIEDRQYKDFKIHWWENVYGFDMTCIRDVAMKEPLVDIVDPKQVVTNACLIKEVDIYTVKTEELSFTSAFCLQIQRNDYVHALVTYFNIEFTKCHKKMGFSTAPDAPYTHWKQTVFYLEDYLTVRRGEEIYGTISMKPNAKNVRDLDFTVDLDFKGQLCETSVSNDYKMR

[11] = biological target: T1, Protein arginine N-methyltransferase 6; experiment: Binding affinity to human PRMT6 assessed as inhibition constant using (3H) methylated biotin labelled peptide as substrate in presence of 3H-SAM by scintillation proximity assay
Method in brief: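 Scintillation proximity assay with 3H-SAM as methyl donor, topped up with unlabelled SAM when needed. The methylated biotinylated peptide was captured on streptavidin/scintillant-coated plates and counted as cpm. IC50 came from compound titration at Km concentrations of both peptide substrate and SAM, in triplicate, reported as mean ± SD. Ki was calculated from IC50.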
Target sequence in this assay (Q96LA8 whole entry): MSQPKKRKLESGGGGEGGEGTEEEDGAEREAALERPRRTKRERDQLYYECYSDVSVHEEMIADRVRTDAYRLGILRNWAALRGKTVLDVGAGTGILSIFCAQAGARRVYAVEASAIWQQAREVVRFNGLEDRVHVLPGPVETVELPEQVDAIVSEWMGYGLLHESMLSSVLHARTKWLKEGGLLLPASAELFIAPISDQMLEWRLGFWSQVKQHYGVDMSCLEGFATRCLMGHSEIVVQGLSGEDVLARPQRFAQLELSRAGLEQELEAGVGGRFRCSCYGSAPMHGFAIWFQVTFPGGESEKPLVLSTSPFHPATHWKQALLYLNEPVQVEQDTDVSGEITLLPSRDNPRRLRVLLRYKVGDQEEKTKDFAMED

[12] = biological target: E3 ubiquitin-protein ligase UHRF1 (Homo sapiens) (UniProt Q96T88)
Chain of E3 ubiquitin-protein ligase UHRF1 (Homo sapiens) (Q96T88 whole entry, the tested form may be a part): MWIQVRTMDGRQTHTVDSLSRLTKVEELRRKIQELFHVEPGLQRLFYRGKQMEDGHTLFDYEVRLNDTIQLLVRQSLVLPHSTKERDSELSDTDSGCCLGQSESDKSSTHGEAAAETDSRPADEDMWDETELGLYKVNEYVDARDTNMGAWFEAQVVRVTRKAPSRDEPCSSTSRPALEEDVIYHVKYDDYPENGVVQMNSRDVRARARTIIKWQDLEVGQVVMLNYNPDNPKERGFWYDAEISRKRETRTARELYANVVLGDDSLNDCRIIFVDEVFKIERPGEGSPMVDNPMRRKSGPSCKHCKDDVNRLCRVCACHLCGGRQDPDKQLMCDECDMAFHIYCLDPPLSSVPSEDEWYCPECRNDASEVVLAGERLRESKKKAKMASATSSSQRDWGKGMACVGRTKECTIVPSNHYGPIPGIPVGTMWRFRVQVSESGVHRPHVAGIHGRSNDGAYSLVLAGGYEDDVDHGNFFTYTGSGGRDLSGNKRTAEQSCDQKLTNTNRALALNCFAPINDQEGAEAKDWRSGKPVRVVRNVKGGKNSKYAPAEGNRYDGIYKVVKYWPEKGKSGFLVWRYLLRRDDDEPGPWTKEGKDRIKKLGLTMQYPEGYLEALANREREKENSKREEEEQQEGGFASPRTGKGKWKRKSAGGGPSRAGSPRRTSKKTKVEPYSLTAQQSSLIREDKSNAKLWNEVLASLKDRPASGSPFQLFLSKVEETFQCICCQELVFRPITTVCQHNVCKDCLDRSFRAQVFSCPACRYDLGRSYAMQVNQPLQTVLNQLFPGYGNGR

[13] = biological target: AT-rich interactive domain-containing protein 4A (Homo sapiens) (UniProt P29374)
[14] = biological target: Peregrin (Homo sapiens) (UniProt P55201)
[15] = biological target: Growth/differentiation factor 2 (Homo sapiens) (UniProt Q9UK05)
Chain of Growth/differentiation factor 2 (Homo sapiens) (Q9UK05 whole entry): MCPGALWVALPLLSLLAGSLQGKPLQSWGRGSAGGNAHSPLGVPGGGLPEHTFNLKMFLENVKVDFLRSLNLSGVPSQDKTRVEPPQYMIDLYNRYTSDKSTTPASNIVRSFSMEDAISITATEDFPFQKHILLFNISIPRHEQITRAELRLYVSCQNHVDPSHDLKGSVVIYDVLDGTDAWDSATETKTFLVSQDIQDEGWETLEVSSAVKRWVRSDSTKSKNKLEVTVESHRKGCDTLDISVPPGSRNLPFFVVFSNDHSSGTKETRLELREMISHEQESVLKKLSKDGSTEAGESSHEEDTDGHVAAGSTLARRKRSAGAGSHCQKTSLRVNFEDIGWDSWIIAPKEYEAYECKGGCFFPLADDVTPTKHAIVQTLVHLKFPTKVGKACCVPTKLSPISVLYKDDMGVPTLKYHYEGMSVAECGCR

[16] = biological target: T1, Protein arginine N-methyltransferase 6; experiment: Inhibition of human PRMT6 assessed as inhibition constant in presence of cofactor SAM
Target sequence in this assay (Q96LA8 whole entry): as the sequence (Q96LA8 whole entry) above

[17] = tested on: HEK293; settings: Homo sapiens, dose 333.0 nM, time 20.0 hrs
[18] = tested on: HFF; experiment: Cytotoxicity in human HFF cells assessed as cell confluency at <=1 uM incubated for 96 hrs by phase contrast cell imaging analysis; assay type: toxicity, cell-based
[19] = biological target: WD repeat-containing protein 5 (Homo sapiens) (UniProt P61964)
[20] = biological target: T1, Protein arginine N-methyltransferase 6; experiment: Inhibition of human PRMT6 using (3H) methylated biotin labelled peptide as substrate incubated for 30 mins in presence of 3H-SAM by scintillation proximity assay
Target sequence in this assay (Q96LA8 whole entry): as above

[21] = biological target: RNA-binding protein FXR1 (Homo sapiens) (UniProt P51114)
Chain of RNA-binding protein FXR1 (Homo sapiens) (P51114 whole entry): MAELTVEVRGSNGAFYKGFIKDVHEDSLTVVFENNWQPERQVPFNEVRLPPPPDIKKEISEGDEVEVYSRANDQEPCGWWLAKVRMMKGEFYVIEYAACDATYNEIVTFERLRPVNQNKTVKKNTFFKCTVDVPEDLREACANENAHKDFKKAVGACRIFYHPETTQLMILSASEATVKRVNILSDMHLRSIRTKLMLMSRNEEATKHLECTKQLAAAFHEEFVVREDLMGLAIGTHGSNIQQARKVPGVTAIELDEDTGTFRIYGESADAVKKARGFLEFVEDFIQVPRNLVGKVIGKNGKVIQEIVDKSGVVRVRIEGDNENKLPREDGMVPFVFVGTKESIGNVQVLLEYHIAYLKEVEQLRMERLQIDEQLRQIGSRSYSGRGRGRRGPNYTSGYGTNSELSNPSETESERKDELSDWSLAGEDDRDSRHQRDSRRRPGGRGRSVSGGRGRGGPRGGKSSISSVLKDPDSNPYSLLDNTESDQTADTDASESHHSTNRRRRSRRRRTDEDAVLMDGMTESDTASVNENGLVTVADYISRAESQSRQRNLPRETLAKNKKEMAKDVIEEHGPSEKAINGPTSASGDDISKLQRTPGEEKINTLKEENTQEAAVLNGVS

[22] = biological target: Polycomb protein EED (Homo sapiens) (UniProt O75530)
Chain of Polycomb protein EED (Homo sapiens) (O75530 2-441 limits assumed): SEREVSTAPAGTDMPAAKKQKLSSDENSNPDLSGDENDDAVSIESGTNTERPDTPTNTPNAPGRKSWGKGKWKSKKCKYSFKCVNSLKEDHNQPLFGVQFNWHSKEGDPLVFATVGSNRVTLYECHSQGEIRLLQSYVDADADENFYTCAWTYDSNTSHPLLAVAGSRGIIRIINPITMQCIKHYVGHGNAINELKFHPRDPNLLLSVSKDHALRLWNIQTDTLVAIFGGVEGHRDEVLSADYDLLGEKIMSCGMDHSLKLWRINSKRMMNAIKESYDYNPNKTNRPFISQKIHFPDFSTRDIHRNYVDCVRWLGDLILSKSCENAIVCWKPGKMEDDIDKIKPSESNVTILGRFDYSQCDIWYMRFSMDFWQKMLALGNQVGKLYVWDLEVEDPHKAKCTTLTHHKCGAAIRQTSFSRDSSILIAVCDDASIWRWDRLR

[23] = biological target: T8, Histone-arginine methyltransferase CARM1 (Homo sapiens, UniProt Q86X55); experiment: Inhibition of human PRMT4 assessed as inhibition constant using peptide as substrate
T8 sequence (Q86X55 whole entry): T4 sequence (whole entry)

[24] = tested on: HEK293; experiment: Cytotoxicity in human HEK293 cells assessed as inhibition of cell growth at 1 uM incubated for 4 days by phase contrast cell imaging analysis; assay type: toxicity, cell-based; settings: hek293, 96 h, time 4 day
[25] = biological target: T8, Histone-arginine methyltransferase CARM1; experiment: as §2
Method in brief: as §1, with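 “IC50.” for “IC50. A lower enzyme level (5 nM) is used for some potent compounds.”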

[26] = biological target: Tudor domain-containing protein 3 (Homo sapiens) (UniProt Q9H7E2)
[27] = tested on: HEK293; settings: Homo sapiens, dose 1000.0 nM, time 20.0 hrs
[28] = biological target: T8, Histone-arginine methyltransferase CARM1; experiment: Inhibition of human PRMT4 assessed as inhibition constant in presence of cofactor SAM
[29] = biological target: Staphylococcal nuclease domain-containing protein 1 (Homo sapiens) (UniProt Q7KZF4)
[30] = tested on: MCF7; experiment: Antiproliferative activity against human MCF7 cells assessed as decrease in cell number at 0.1 uM incubated for 10 days by vybrant dye cycle green/ Enzo-nuclear-ID red staining based live cell imaging analysis relative to control; assay type: functional; design: scale not given: the % may be the effect or the level left; settings: time 10 day
[31] = biological target: T2, Protein arginine N-methyltransferase 8; experiment: Inhibition of human PRMT8 assessed as inhibition constant using peptide as substrate
Target sequence in this assay (Q9NR22 whole entry): as the sequence (Q9NR22 whole entry) above

[32] = biological target: T1, Protein arginine N-methyltransferase 6; experiment: Inhibition of human PRMT6 assessed as inhibition constant using peptide as substrate
Target sequence in this assay (Q96LA8 whole entry): as the sequence (Q96LA8 whole entry) above

[33] = biological target: T8, Histone-arginine methyltransferase CARM1; experiment: Binding affinity to human PRMT4 assessed as inhibition constant using (3H) methylated biotin labelled peptide as substrate in presence of 3H-SAM by scintillation proximity assay
[34] = biological target: T2, Protein arginine N-methyltransferase 8; experiment: Inhibition of human PRMT8 assessed as inhibition constant in presence of cofactor SAM
Target sequence in this assay (Q9NR22 whole entry): as the sequence (Q9NR22 whole entry) above

[35] = biological target: T6, Protein arginine N-methyltransferase 1; experiment: Binding affinity to human PRMT1 assessed as inhibition constant using (3H) methylated biotin labelled peptide as substrate in presence of 3H-SAM by scintillation proximity assay
Target sequence in this assay (Q99873 whole entry): as the sequence (Q99873 whole entry, looked up) above

[36] = biological target: T5, Protein arginine N-methyltransferase 3; experiment: Binding affinity to human PRMT3 assessed as inhibition constant using (3H) methylated biotin labelled peptide as substrate in presence of 3H-SAM by scintillation proximity assay
Target sequence in this assay (O60678 whole entry): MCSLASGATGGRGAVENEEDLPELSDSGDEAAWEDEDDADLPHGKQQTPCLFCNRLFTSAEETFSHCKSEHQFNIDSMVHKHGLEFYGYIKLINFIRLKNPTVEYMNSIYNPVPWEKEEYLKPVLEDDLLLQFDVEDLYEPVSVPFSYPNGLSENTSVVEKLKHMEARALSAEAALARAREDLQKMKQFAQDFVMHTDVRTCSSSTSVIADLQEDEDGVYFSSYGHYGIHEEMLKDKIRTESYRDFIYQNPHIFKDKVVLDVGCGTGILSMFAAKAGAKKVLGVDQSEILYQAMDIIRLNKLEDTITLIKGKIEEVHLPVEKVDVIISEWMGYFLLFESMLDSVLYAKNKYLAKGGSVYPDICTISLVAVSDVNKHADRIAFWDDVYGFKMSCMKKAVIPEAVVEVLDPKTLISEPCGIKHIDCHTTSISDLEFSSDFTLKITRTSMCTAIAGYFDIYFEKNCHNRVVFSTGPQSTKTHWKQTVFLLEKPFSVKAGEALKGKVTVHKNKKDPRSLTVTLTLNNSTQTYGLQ

Compound: CC(C)Oc1ccc(-c2c[nH]cc2CN(C)CC(N)=O)cc1
inhibition [1]: inactive
inhibition [2]: inactive
inhibition [3]: inactive
inhibition [4]: inactive
inhibition [5]: inactive
inhibition [6]: inactive
inhibition [7]: inactive
inhibition [8]: inactive
inhibition [9]: inactive

Compound: CC(C)Oc1ccc(-c2c[nH]cc2CN(C)CCN)cc1
IC50 [2]: 5 nM
ΔTm [12]: -1.5 °C
deltaTm [13]: inactive
ΔTm [14]: -0.3 °C
Ki [10]: 1.3 nM
ΔTm [15]: -3 °C
IC50 [16]: Not Active
inhibition [17]: Active
Activity [18]: Non-Toxic
ΔTm [19]: -1.3 °C
IC50 [20]: Not Active
deltaTm [21]: inactive
deltaTm [22]: inactive
IC50 [23]: Not Active
Activity [24]: Toxic
IC50 [25]: 83 nM
deltaTm [26]: inactive
inhibition [27]: Active
IC50 [28]: Not Active
deltaTm [29]: inactive
Activity [30]: 30%
IC50 [31]: Not Active
IC50 [32]: Not Active
Ki [33]: 23 nM
IC50 [34]: Not Active

Compound: CC(C)Oc1ccc(-c2c[nH]cc2CN(C)CCO)cc1
inhibition [1]: inactive
inhibition [2]: inactive
inhibition [3]: inactive
inhibition [4]: inactive
inhibition [5]: inactive
inhibition [6]: inactive
inhibition [7]: inactive
inhibition [8]: inactive
inhibition [9]: inactive

Now from value to compound:

IC50 [1]: 9 nM
IC50 [2]: 42 nM
Ki [10]: 17 nM
inhibition [3]: inactive
Ki [11]: 3 nM
inhibition [6]: inactive
inhibition [9]: inactive
Compound: CN(CCN)Cc1c[nH]cc1-c1cccc(C(F)(F)F)c1

inhibition [1]: inactive
inhibition [2]: inactive
inhibition [3]: inactive
inhibition [4]: inactive
inhibition [5]: inactive
inhibition [6]: inactive
inhibition [7]: inactive
inhibition [8]: inactive
inhibition [9]: inactive
Compound: CC(C)Oc1ccc(-c2c[nH]cc2C(=O)N(C)CCN)cc1

IC50 [1]: 230 nM
IC50 [2]: 3000 nM
Ki [35]: > 10000 nM
Ki [10]: 1500 nM
inhibition [3]: inactive
Ki [11]: 110 nM
IC50 [25]: > 75000 nM
Ki [36]: > 50000 nM
IC50 [5]: > 100000 nM
Ki [33]: > 37500 nM
inhibition [6]: inactive
IC50 [7]: > 20000 nM
inhibition [9]: inactive
Compound: CN(CCN)Cc1n[nH]nc1-c1cccc(C(F)(F)F)c1
